Active and inactive are the calls of the source. The calls are words filed in the database; no cut-off is given here.
Tests used:
[1] = species: Mus musculus; assay: Inhibition of cap/HCV-mediated translation in mouse Krebs2 cell free extract expressing FF/HCV/IRES-Ren mRNA reporter transcript assessed as reduction in luciferase production at 20 uM after 60 mins; format: functional
Method in brief: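 Compound stocks were 10 mM in DMSO, diluted to 200 μM in water, and tested at a final 20 μM in Krebs-2 translation extracts. The extracts were programmed with bicistronic Firefly–HCV IRES–Renilla luciferase mRNA. Reactions ran for 60 min at 30 °C, after which luciferase activities were measured.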

[2] = tested on: MDA-MB-231; assay: Cytotoxicity against human MDA-MB-231 cells assessed as reduction in cell viability after 72 hrs by alamarBlue assay; format: functional, cell-based; settings: MDA-MB-231, 72 h
Method in brief: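 MDA-MB-231 cells grown in DMEM with 10% FBS, 2 mM L-glutamine, penicillin/streptomycin, 37 °C, 5% CO2. Seeded at 10⁴ cells/well, preincubated 24 h, then compound or DMSO vehicle (0.1% or 1.0% v/v) for 72 h. Viability by Alamar Blue, absorbance at 570 nm (600 nm reference), as % of vehicle control; six replicates, at least six independent experiments.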

[3] = tested on: Lewis lung carcinoma cell line; assay: Cytotoxicity against mouse LL/2 cells assessed as reduction in cell viability by MTT assay; format: functional, cell-based
[4] = tested on: B16; assay: Cytotoxicity against mouse B16 cells assessed as reduction in cell viability by MTT assay; format: functional, cell-based
[5] = Cytotoxicity against mouse C26 cells assessed as reduction in cell viability by MTT assay; format: functional, cell-based
[6] = tested on: HepG2; assay: Cytotoxicity against human HepG2 cells assessed as reduction in cell viability by MTT assay; format: functional, cell-based

Compound | inhibition [1] | IC50 [2] | also measured
COc1ccc2c(c1)O[C@@H]1COc3c(cc(OC)c4c3OCO4)[C@]1(O)C2=O | inactive | – | –
COc1ccc2c(c1)O[C@@H]1COc3cc(OC)c(OC)cc3[C@@H]1C2=O | inactive | – | –
CC(C)=CCOc1ccc2c(=O)c(-c3ccc4c(c3)OCO4)coc2c1 | inactive | 154 µM | –
COc1cc2c(cc1OC)[C@]1(O)C(=O)c3ccc4c(c3O[C@@H]1CO2)C=CC(C)(C)O4 [TEPHROSIN] | inactive | – | IC50 [3]: 1.35 to 9.85 µM; IC50 [4]: 1.35 to 9.85 µM; IC50 [5]: 1.35 to 9.85 µM; IC50 [6]: 1.35 to 9.85 µM
COc1cc2c(cc1-c1coc3c(CC=C(C)C)c(OC)c(OC)cc3c1=O)OCO2 | inactive | > 235 µM | –
COc1ccc2c(c1)O[C@@H]1COc3cc4c(cc3[C@@H]1C2=O)OCO4 | inactive | 93.8 µM | –
COc1ccc2c(c1)O[C@@H]1COc3cc(OC)c(OC)cc3[C@]1(O)C2=O | inactive | – | –
COc1ccc2c(c1)O[C@@H]1COc3cc4c(cc3[C@]1(O)C2=O)OCO4 | inactive | – | –
COc1cc2occ(-c3cc4c(cc3OC)OCO4)c(=O)c2cc1OC | inactive | – | –
COc1cc2c(cc1OC)-c1c(oc3c4c(ccc3c1=O)OC(C)(C)C=C4)CO2 [DEHYDRODEGUELIN] | inactive | – | IC50 [3]: 0.56 to 16 µM; IC50 [4]: 0.56 to 16 µM; IC50 [5]: 0.56 to 16 µM; IC50 [6]: 0.56 to 16 µM
COc1ccc2c(c1)O[C@@H]1COc3cc4c(cc3[C@@]1(O)C2=O)OCO4 | inactive | – | –
COc1ccc(-c2coc3cc(OCC=C(C)C)ccc3c2=O)cc1 | inactive | 33.3 µM | –
COc1ccc2c(=O)c(-c3cc(OC)c4c(c3OC)OCO4)coc2c1 | inactive | 168 µM | –
COc1cc2c(cc1-c1coc3cc(O)ccc3c1=O)OCO2 | inactive | – | –
